System: not listed separately
Experiment: Antiproliferative activity against human SKHep cells after 12 hrs by MTT assay
Assay type: functional, cell-based
Conditions: not given
In short: (§1)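 MTT assay. Cells grown as monolayers in DMEM with 10% FBS, 2 mM glutamine and penicillin/streptomycin at 37 °C, 5% CO2. Seeded at 1×10^4 cells/well and held 12 h before serial compound dilutions were added. Final DMSO was under 1% (v/v). MTT (2 mg/ml) was present for the last 1.5 h; the formazan was dissolved in DMSO and read at 570 nm. IC50 interpolated from dose-response curves; mean ± sem of four to six experiments.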

Row | SMILES | IC50 [µM]
1 | COc1ccc2c(=O)cc(/C=C/c3ccc(OC(F)(F)F)cc3)oc2c1 | > 40
2 | COc1cc(OC)c2c(=O)cc(/C=C/c3ccc(OCC4CC4)cc3)oc2c1 | 22.1
3 | COc1cc(OC)c2c(=O)cc(/C=C/c3ccc([N+](=O)[O-])cc3)oc2c1 | 22
4 | COc1cccc2oc(/C=C/c3ccc(OC(F)(F)F)cc3)cc(=O)c12 | 21
5 | COc1cc(OC)c2c(=O)cc(/C=C/c3ccc(OC(F)(F)F)cc3)oc2c1 | 12.5
6 | COc1cc(OC)c2c(=O)cc(/C=C/c3ccncc3)oc2c1 | > 40
7 | COc1ccc2oc(/C=C/c3ccc(OC(F)(F)F)cc3)cc(=O)c2c1 | > 40
8 | COc1cc(/C=C/c2cc(=O)c3c(OC)cc(OC)cc3o2)cc(OC)c1 | 23.7

System: HeLa
Experiment: Antiproliferative activity against human HeLa cells after 12 hrs by MTT assay
Assay type: functional, cell-based
Conditions: not given
In short: as §1

Row | IC50 [µM] | SMILES
9 | 9.9 | COc1ccc2c(=O)cc(/C=C/c3ccc(OC(F)(F)F)cc3)oc2c1
10 | 10.9 | COc1cc(OC)c2c(=O)cc(/C=C/c3ccc(OCC4CC4)cc3)oc2c1
11 | 9.6 | COc1cc(OC)c2c(=O)cc(/C=C/c3ccc([N+](=O)[O-])cc3)oc2c1
12 | 9.1 | COc1cccc2oc(/C=C/c3ccc(OC(F)(F)F)cc3)cc(=O)c12
13 | > 40 | COc1cc(OC)c2c(=O)cc(/C=C/c3ccc(OC(F)(F)F)cc3)oc2c1
14 | 18.8 | COc1cc(OC)c2c(=O)cc(/C=C/c3ccncc3)oc2c1
15 | 9 | COc1ccc2oc(/C=C/c3ccc(OC(F)(F)F)cc3)cc(=O)c2c1
16 | 16.7 | COc1cc(/C=C/c2cc(=O)c3c(OC)cc(OC)cc3o2)cc(OC)c1

System: A549
Experiment: Antiproliferative activity against human A549 cells after 12 hrs by MTT assay
Assay type: functional, cell-based
Conditions: A549, 12 h
In short: as §1

Row | IC50 [µM] | SMILES
17 | > 40 | COc1ccc2c(=O)cc(/C=C/c3ccc(OC(F)(F)F)cc3)oc2c1
18 | 20.9 | COc1cc(OC)c2c(=O)cc(/C=C/c3ccc(OCC4CC4)cc3)oc2c1
19 | 19.7 | COc1cc(OC)c2c(=O)cc(/C=C/c3ccc([N+](=O)[O-])cc3)oc2c1
20 | > 40 | COc1cccc2oc(/C=C/c3ccc(OC(F)(F)F)cc3)cc(=O)c12
21 | 24.2 | COc1cc(OC)c2c(=O)cc(/C=C/c3ccc(OC(F)(F)F)cc3)oc2c1
22 | > 40 | COc1cc(OC)c2c(=O)cc(/C=C/c3ccncc3)oc2c1
23 | > 40 | COc1ccc2oc(/C=C/c3ccc(OC(F)(F)F)cc3)cc(=O)c2c1
24 | 15.6 | COc1cc(/C=C/c2cc(=O)c3c(OC)cc(OC)cc3o2)cc(OC)c1

System: not listed separately
Experiment: Antiproliferative activity against human BT-483 cells after 12 hrs by MTT assay
Assay type: functional, cell-based
Conditions: BT-483, 12 h, read-out: IC50
In short: as §1

Row | SMILES | IC50 [µM]
25 | COc1ccc2c(=O)cc(/C=C/c3ccc(OC(F)(F)F)cc3)oc2c1 | 20.1
26 | COc1cc(OC)c2c(=O)cc(/C=C/c3ccc(OCC4CC4)cc3)oc2c1 | 16.6
27 | COc1cc(OC)c2c(=O)cc(/C=C/c3ccc([N+](=O)[O-])cc3)oc2c1 | 25.5
28 | COc1cccc2oc(/C=C/c3ccc(OC(F)(F)F)cc3)cc(=O)c12 | 18.2
29 | COc1cc(OC)c2c(=O)cc(/C=C/c3ccc(OC(F)(F)F)cc3)oc2c1 | 26.6
30 | COc1cc(OC)c2c(=O)cc(/C=C/c3ccncc3)oc2c1 | 25.2
31 | COc1ccc2oc(/C=C/c3ccc(OC(F)(F)F)cc3)cc(=O)c2c1 | > 40
32 | COc1cc(/C=C/c2cc(=O)c3c(OC)cc(OC)cc3o2)cc(OC)c1 | 16.6

Same assay, conditions: BT-483, 12 h, read-out: pIC50 (converted)

Row | SMILES | IC50 [µM]
33 | COc1ccc2c(=O)cc(/C=C/c3ccc(OC(F)(F)F)cc3)oc2c1 | 20
34 | COc1cc(OC)c2c(=O)cc(/C=C/c3ccc(OCC4CC4)cc3)oc2c1 | 16.6
35 | COc1cc(OC)c2c(=O)cc(/C=C/c3ccc([N+](=O)[O-])cc3)oc2c1 | 25.5
36 | COc1cccc2oc(/C=C/c3ccc(OC(F)(F)F)cc3)cc(=O)c12 | 18.2
37 | COc1cc(OC)c2c(=O)cc(/C=C/c3ccc(OC(F)(F)F)cc3)oc2c1 | 26.3
38 | COc1cc(OC)c2c(=O)cc(/C=C/c3ccncc3)oc2c1 | 25.1
39 | COc1cc(/C=C/c2cc(=O)c3c(OC)cc(OC)cc3o2)cc(OC)c1 | 16.6

System: PC-3
Experiment: Antiproliferative activity against human PC3 cells after 12 hrs by MTT assay
Assay type: functional, cell-based
Conditions: PC-3, 12 h
In short: as §1

Row | IC50 [µM] | SMILES
40 | > 40 | COc1ccc2c(=O)cc(/C=C/c3ccc(OC(F)(F)F)cc3)oc2c1
41 | > 40 | COc1cc(OC)c2c(=O)cc(/C=C/c3ccc(OCC4CC4)cc3)oc2c1
42 | > 40 | COc1cc(OC)c2c(=O)cc(/C=C/c3ccc([N+](=O)[O-])cc3)oc2c1
43 | > 40 | COc1cccc2oc(/C=C/c3ccc(OC(F)(F)F)cc3)cc(=O)c12
44 | > 40 | COc1cc(OC)c2c(=O)cc(/C=C/c3ccc(OC(F)(F)F)cc3)oc2c1
45 | > 40 | COc1cc(OC)c2c(=O)cc(/C=C/c3ccncc3)oc2c1
46 | > 40 | COc1ccc2oc(/C=C/c3ccc(OC(F)(F)F)cc3)cc(=O)c2c1
47 | > 40 | COc1cc(/C=C/c2cc(=O)c3c(OC)cc(OC)cc3o2)cc(OC)c1
